Assay outcomes deposited in PubChem by several laboratories.
A selection: hits, their analogues and other compounds. The true share with any hit is near 2.2%.
PfG6PD inh: PfG6PD (Plasmodium falciparum) enzyme inhibition | PfGluPho enzyme, NADPH resazurin-diaphorase fluorescence | inhibition, % at 20 µM | 350,000 tested, 0.78% active | AID 504690;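 active means inhibition reaching at least a set limit at 20 µM in the primary screen, cut at about 59% in these data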;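 further: 0% = DMSO wells with substrate and 100% = DMSO wells lacking glucose-6-phosphate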
HKDC1 inhibitor: blocks human hexokinase HKDC1 activity; Q2TB90; 340,000 tested, 0.16% active; AID 493160; inhibition, % at 20 µM; recombinant HKDC1, G6PDH/diaphorase resazurin coupled fluorescence;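 active means inhibition above about 35% when tested at 20 µM, limit read from the data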;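 further: plate controls were DMSO wells with enzyme for no effect and DMSO wells lacking enzyme for full effect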
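Material – in-house recombinant HK5 (HKDC1) enzyme · Quantity – HKDC1 at 5 µg/mL · Buffer or medium – pH 8.0 Tris buffer with 10 mM MgCl2 · Reagent – glucose with 1 mM ATP · Dosing – single 20 µM dose · Times – reaction time 90 min, room temperature, protected from light · Technique – resorufin fluorescence at 613 nm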
Exocytosis inh: lytic granule exocytosis inhibition; TALL-104 LAMP-1 surface exposure, flow cytometry; cells stimulated with thapsigargin and PMA; inhibition, % at 10 µM; 360,000 tested, 0.66% active;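 active means inhibition above about 55%, limit read from the data; inconclusive means no clear call, values can overlap the other calls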
ABHD5 PLIN5 PPI: blocks binding of human ABHD5 to perilipin-5 | Q00G26+Q8WTS1 | Split G. princeps luciferase complementation, luminescence, 4 h | inhibition, % at 4 µM | 360,000 tested, 0.78% active;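 active means inhibition above the mean inhibition across every tested compound plus 3 SD, cut at about 22% in these data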;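 further: 0% = DMSO only wells and the 100% control is not disclosed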
Target sequence (Q00G26 whole entry, looked up): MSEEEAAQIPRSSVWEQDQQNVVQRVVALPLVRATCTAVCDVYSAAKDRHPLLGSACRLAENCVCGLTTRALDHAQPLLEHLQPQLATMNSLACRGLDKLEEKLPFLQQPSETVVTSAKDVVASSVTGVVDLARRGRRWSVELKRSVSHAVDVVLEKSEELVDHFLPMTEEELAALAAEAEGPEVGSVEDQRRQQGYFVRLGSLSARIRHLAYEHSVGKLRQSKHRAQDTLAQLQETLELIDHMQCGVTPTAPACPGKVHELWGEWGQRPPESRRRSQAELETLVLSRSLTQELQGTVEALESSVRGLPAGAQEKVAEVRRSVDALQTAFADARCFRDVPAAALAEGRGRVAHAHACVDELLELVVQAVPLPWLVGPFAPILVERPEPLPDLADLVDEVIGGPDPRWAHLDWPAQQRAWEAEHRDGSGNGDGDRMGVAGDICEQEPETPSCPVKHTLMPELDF
Target sequence (Q8WTS1 whole entry, looked up): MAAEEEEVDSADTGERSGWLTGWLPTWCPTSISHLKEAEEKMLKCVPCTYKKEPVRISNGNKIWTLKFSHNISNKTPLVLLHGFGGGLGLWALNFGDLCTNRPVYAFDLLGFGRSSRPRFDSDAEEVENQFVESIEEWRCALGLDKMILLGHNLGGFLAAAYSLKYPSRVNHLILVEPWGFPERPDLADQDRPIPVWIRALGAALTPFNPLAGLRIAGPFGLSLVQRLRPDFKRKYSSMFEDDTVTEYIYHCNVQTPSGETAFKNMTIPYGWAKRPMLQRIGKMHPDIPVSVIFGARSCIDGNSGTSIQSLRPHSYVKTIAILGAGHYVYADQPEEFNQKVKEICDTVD
Active calls of the source: *; ? = inconclusive; . = no result shown.

SMILES | PfG6PD inh | HKDC1 inhibitor | Exocytosis inh | ABHD5 PLIN5 PPI
COc1cc(O)c(CCC(=O)c2ccc(OC)c(OC)c2)c(OC)c1 | -6.1 | 5.5 | -10.4 | -2.6
CC(=O)Nc1ccccc1C(F)(F)F | 0.8 | 1.6 | -5.9 | 5.8
CN1CCc2c(sc3c2c(=O)n(-c2ccccc2)c2nnc(SCc4ccc(F)cc4)n32)C1 | -2.2 | -5.5 | -0.7 | 5.5
N#CC1=C(S)N(c2ccc(F)cc2)C2(CCCCC2)NC1=O | 10.5 | -7.7 | 80.6* | -3.4
Cc1ccc(S(=O)(=O)Nc2nc3ccccc3nc2NCc2ccco2)cc1 | -11.3 | 5.7 | -3.7 | 25.5*
CCOC(=O)C1(CCOc2ccccc2)CCN(Cc2cnc(SC)nc2)CC1 | -7.3 | -4.6 | 1.2 | 3.9
CCOC(=O)c1c(SCCN2CCCCC2)n(-c2ccccc2)c(=S)n(-c2ccccc2)c1=O | 12.5 | -4.4 | 68.9* | 12.1
Oc1cccc(-c2sc3ccccc3c2-c2ccc(OCCN3CCCCC3)cc2)c1 | . | . | 58.7* | 11.6
COC(=O)Nc1nc(-c2cc(Cl)ccc2Cl)cs1 | -5.5 | -5.7 | 0.8 | -0.9
Cc1ncc(CO)c2cc(C(=O)Nc3ccccc3Cl)c(=Nc3cccc(C(N)=O)c3)oc12 | 10.5 | 4.0 | 12.0 | 3.9
O=[N+]([O-])c1ccc(Sc2ncccn2)c([N+](=O)[O-])c1 | 6.4 | 4.6 | -2.8 | -1.3
CN(C)c1ccc(C(=O)c2ccc(O)cc2O)cc1 | -13.2 | -1.4 | -3.4 | -9.6
Cc1cc(N2O[C@]34C=C[C@]25C[C@@H](O)CC[C@]5(C)C3CC[C@]2(C)[C@@H]([C@H](C)/C=C/[C@H](C)C(C)C)CC[C@H]24)no1 (some centres not stated) | 38.6 | 2.5 | 0.8 | 3.9
Cc1nnnn1/C(=C\c1ccccc1)C(=O)OCC(=O)Nc1cccc(S(=O)(=O)N(C)C)c1 | 10.6 | -2.9 | 0.8 | 49.8*
S=c1[nH]nc(-c2cc(-c3ccccc3)n[nH]2)n1/N=C/C(Br)=C/c1ccccc1 | 28.2 | 16.9 | 63.4* | 26.1*
Cc1ccccc1Nc1nc(NCc2ccco2)c2ccccc2n1 | 19.1 | -0.2 | 82.0* | 2.7
CCOC(=O)c1cnc[nH]c1=O | -8.8 | -1.5 | -1.7 | 22.3*
CN(C)S(=O)(=O)c1ccc(-c2csc(N/N=C/c3ccco3)n2)cc1 | 28.0 | -4.3 | 101.7* | 0.5
COc1ccc(C(C)=O)cc1CSc1nnc(-c2ccc(Cl)cc2)n1-c1ccccc1 | -0.1 | 5.2 | 73.1* | 8.4
N/C(=N\N=C/c1ccc(F)cc1)N/N=C\c1ccc(F)cc1 | 14.7 | -4.4 | 60.7* | -4.2
O=C1CN(C(=O)COC(=O)CCC(=O)c2ccc(F)cc2)c2ccccc2N1 | 0.6 | -0.4 | -1.4 | -8.0
N#Cc1c(Oc2ccc3ccccc3c2)sc(C(=O)c2ccccc2)c1N | 2.8 | 1.9 | 41.9 | -2.5
COc1ccccc1Cc1c(-c2ccco2)nc2ccc(Br)cn12 | . | . | 51.8 | 42.0*
Cc1cc(C)nc(NC(=NCCc2c[nH]c3ccccc23)NC(=O)c2ccco2)n1 | 7.1 | -6.5 | 94.6* | 0.7
CCCCN(C(=O)c1cc(S(=O)(=O)N2CCCCCC2)ccc1OC)c1ccccc1 | 5.6 | 0.4 | -5.9 | 2.0
SMILES | PfG6PD inh | HKDC1 inhibitor | Exocytosis inh | ABHD5 PLIN5 PPI
Cc1cc(NC(=O)C(C)SCC(=O)N(Cc2ccccc2)c2ccccc2)no1 (configuration not stated) | 13.5 | 2.5 | 4.9 | 2.9
COc1ccc(C(NC(=O)/C=C\c2ccco2)c2ccc(OC)c(OC)c2)cc1 (configuration not stated) | 41.8 | -4.8 | -4.1 | 22.2*
CC(C)C[C@H](N)c1nnc(S(=O)(=O)Cc2ccc(F)cc2)o1 | -2.8 | -7.0 | 22.6 | 31.1*
COc1cccc(C=C2Cc3ccccc3C2=O)c1 | . | . | -2.8 | 22.6*
O=C(O)CC1S/C(=N/N=C/C2CC=CCC2)NC1=O (configuration not stated) | -16.2 | -4.1 | -4.3 | -3.3
CC(C)(C)C1N=C(c2ccc3ccccc3c2)OC1=O (configuration not stated) | 8.2 | 0.0 | 63.9* | -5.8
CCCCC(CC)CO (configuration not stated) | 0.2 | -6.5 | 0.7 | 2.5
Cc1ccc(OCCOC(=O)c2c(-c3ccccc3)noc2C)cc1 | 4.3 | 4.0 | 73.1* | -6.1
N/C(=N\N=C/c1ccc(Br)cc1)N/N=C\c1ccc(Br)cc1 | 8.2 | -3.6 | 62.9* | -3.5
O=C(NCc1ccccn1)c1cc(Cl)ccc1OCc1ccccc1 | 13.8 | -0.4 | 0.7 | -4.8
CCOC(=O)C1CCN(C(=O)COc2ccc(S(=O)(=O)N3CCCC3)cc2C)CC1 | -4.2 | -8.7 | -1.6 | -3.6
COc1ccc(OC)c(S(=O)(=O)Oc2ccc(N)c3ccccc23)c1 | 41.3 | 17.8 | 75.3* | -14.7
Cc1ccc(S(=O)(=O)Cc2cc(F)c([N+](=O)[O-])cc2[N+](=O)[O-])cc1 | 10.9 | 10.1 | 72.2* | 12.2
Cc1ccc(NC(=S)Nc2cccc3cnccc23)cc1C | 53.4 | 8.6 | 55.8* | -32.5
COC(=O)C(CC(=O)c1cccc(OC)c1)c1ccc(F)cc1 (configuration not stated) | -4.4 | -4.2 | -2.9 | -0.5
Oc1ccc2ccccc2c1CNc1cnc2ccccc2c1 | 32.3 | 11.7 | -3.6 | 22.0*
COc1ccc(S(=O)(=O)NCCN2CCNC2=O)cc1OC | -13.1 | -3.2 | 16.2 | 5.6
O=C(NCC(c1ccco1)N1CCc2ccccc2C1)c1ccc(Br)cc1 (configuration not stated) | 28.4 | -2.6 | -10.9 | -7.2
O=C(NCc1nc2ccccc2[nH]1)C1=C[C@@H](c2ccccc2)C[C@@H](OCc2ccc(CO)cc2)O1 | 5.2 | 1.6 | 70.7* | 0.9
CCN(CC)c1ccc(NC(=O)c2ccccc2OCC(=O)OC)cc1 | 44.2 | -4.2 | 0.0 | -0.4
O=C(NCc1ccccc1)c1ccc2nc(-c3ccco3)c(-c3ccco3)nc2c1 | 44.3 | 32.0 | -0.9 | 24.3*
COc1cc(/C=C/C(=O)OCC(=O)c2ccc(OC(F)F)cc2)ccc1O | 12.7 | -7.2 | 67.1* | -3.1
Clc1ccccc1N=Nc1ccccn1 | 90.6* | 3.9 | -4.3 | -28.2
Cc1cc(/C=C2/SC(=S)N(c3ccc([N+](=O)[O-])cc3)C2=O)c(C)n1-c1cccnc1 | 3.1 | -1.6 | 58.2* | -1.2
CC1CCN(C(=O)Cn2c3ccccc3c3nc4n(c(=O)c32)CCS4)CC1 | 16.2 | -1.9 | 9.1 | -1.8
CCOC(=O)CSc1nc2c(sc(=S)n2-c2ccccc2OC)c(=O)n1-c1ccccc1OC | 54.9 | 1.6 | ? | 3.3
NC(=O)c1ccc(NC(=O)COC(=O)CC2Sc3ccccc3NC2=O)cc1 (configuration not stated) | 4.4 | -1.1 | 11.2 | 8.4
COc1ccc(OC)c(C(=O)Nc2ccc3[nH]ccc3c2)c1 | 3.7 | -3.5 | 7.2 | -0.7
CC(C)CC(=O)/C(=C\c1ccc(Cl)cc1Cl)n1cncn1 | 12.4 | 6.7 | 37.9 | 95.3*
